Experimental data as given in ChEMBL document CHEMBL1124631, “3-(aminoalkyl)-1,2,3,4-tetrahydro-5H-[1]benzopyrano[3,4-c] pyridin-5-ones as potential anticholinergic bronchodilators” (1989).

What was measured:
Canis familiaris [1] = species on record: Canis familiaris; assay: Compound dose for inhibiting dog cholinergic bronchoconstriction by 50% of control value.; type: functional; settings: Canis lupus familiaris, Lung; read-out: ID50 (the source's name)
How it was run: (§1)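 Dogs with femoral vein cannulated; respiratory rate, heart rate and arterial pressure monitored. Bunolol 0.5 mg/kg iv given 30 min before pilocarpine nitrate infusion (0.2 mg/kg/h) to induce bronchospasm and salivation. Saliva collected from catheterized Wharton's duct every 5 min. Cumulative iv doses 1–10,000 μg/kg given every 5 min. ID50 by linear regression of log cumulative dose vs % inhibition. Mostly one dog per compound.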

Canis familiaris [2] = species on record: Canis familiaris; assay: Pulmonary selectivity measured as the ratio of salivation and bronchospasm; type: functional, Canis lupus familiaris, Bronchiole
How it was run: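 Pilocarpine-infused dog model measuring pulmonary resistance and salivary output under cumulative iv doses (1–10,000 μg/kg). ID50 for each response by log dose–response linear regression. Selectivity = ID50 for salivation inhibition divided by ID50 for bronchospasm inhibition. Most compounds tested in one dog.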

Cavia porcellus = assay: Methacholine challenge test was performed on guinea pigs by administration of compound at 25 mg/kg perorally; type: functional; settings: route oral
How it was run: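 Hartley guinea pigs, six per treatment, dosed orally at 25 mg/kg 15 min before challenge. Exposed for 10 min to 0.1% methacholine chloride aerosol from two nebulizers in a closed chamber, air pressure 10 lb/in.². Time from aerosol onset to collapse recorded and averaged ± S.E.M. Non-collapsing animals removed at 10 min and scored 10.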

Canis familiaris [3] = species on record: Canis familiaris; assay: Inhibition of dog salivation by 50% of control value.; type: functional; settings: Canis lupus familiaris; read-out: ID50 (the source's name); how it was run: as §1

| Structure (SMILES) | ED50 (Canis familiaris [1]) | Ratio (Canis familiaris [2]) | Collapse time (Cavia porcellus) | ED50 (Canis familiaris [3]) |
| --- | --- | --- | --- | --- |
| CCN(C)C(C)CN1CCc2c(c(=O)oc3cc(OC)ccc23)C1 (centres undefined) | 0.015 mg/kg | 1.5 | 9.1 min | 0.023 mg/kg |
| Cc1cc2oc(=O)c3c(c2cc1C)CCN(CCN1CC2CCC(CC2)C1)C3 | 0.372 mg/kg | 0.6 | 5.1 min | 0.223 mg/kg |
| COc1cc2oc(=O)c3c(c2cc1OC)CCN(CCN1C(C)(C)CCCC1(C)C)C3 | – | – | 2.8 min | – |
| CCNC(C)CN1CCc2c(c(=O)oc3cc(C)ccc23)C1 (centres undefined) | 0.627 mg/kg | 0.36 | 10 min | 0.225 mg/kg |
| COc1ccc2c3c(c(=O)oc2c1)CN(CCN1CC2CCC(CC2)C1)CC3 | 0.035 mg/kg | 3 | 6 min | 0.104 mg/kg |
| Cc1ccc2c3c(c(=O)oc2c1)CN(CC(C)N(C)C)CC3 (centres undefined) | – | 3.7 | 10 min | – |
| CCN(CC)C(C)CN1CCc2c(c(=O)oc3cc(OC)c(OC)cc23)C1 (centres undefined) | – | 3.5 | 7.8 min | – |
| COc1ccc2c3c(c(=O)oc2c1)CN(CCN1CC2CCCC(C2)C1)CC3 | 1.03 mg/kg | 0.15 | 7.3 min | 0.154 mg/kg |
| CC(C)c1ccc2c3c(c(=O)oc2c1)CN(CCN1CC2CCC(CC2)C1)CC3 | 0.209 mg/kg | 0.61 | 6.2 min | 0.128 mg/kg |
| CCN(CC)C(C)CN1CCc2c(c(=O)oc3cc(C)ccc23)C1 (centres undefined) | – | 4.6 | 6.6 min | – |
| COc1cc2oc(=O)c3c(c2cc1OC)CCN(CCCN1CCCCC1)C3 | – | – | 1.6 min | – |
| CCOc1cc2oc(=O)c3c(c2cc1OCC)CCN(CCN1CC2CCC(CC2)C1)C3 | 0.267 mg/kg | 0.79 | 6.3 min | 0.21 mg/kg |
| COc1ccc2c3c(c(=O)oc2c1)CN(CCN1CCOCC1)CC3 | 1.14 mg/kg | 0.63 | 6.1 min | 0.714 mg/kg |
| COc1cc2oc(=O)c3c(c2cc1OC)CCN(CC(C)N(C)C)C3 (centres undefined) | – | 4.5 | 5.2 min | – |
| CN1[C@@H]2CC[C@H]1C[C@@H](OC(=O)C(CO)c1ccccc1)C2 (some centres undefined) [ATROPINE] | 0.007 mg/kg | 0.46 | – | 0.0032 mg/kg |
| CCCN(CC)C(C)CN1CCc2c(c(=O)oc3cc(C)ccc23)C1 (centres undefined) | 0.116 mg/kg | 1.6 | 7.6 min | 0.182 mg/kg |
| CCN(CC)C(C)CN1CCc2c(c(=O)oc3ccccc23)C1 (centres undefined) | – | 6.9 | 10 min | – |
| COc1cc2oc(=O)c3c(c2cc1OC)CCN(CC(C)N1CCCCC1)C3 (centres undefined) | 0.129 mg/kg | 1.3 | 10 min | 0.168 mg/kg |
| CCCN(C)C(C)CN1CCc2c(c(=O)oc3cc(OC)c(OC)cc23)C1 (centres undefined) | – | – | 2.5 min | – |
| CCCN(C)C(C)CN1CCc2c(c(=O)oc3cc(OC)ccc23)C1 (centres undefined) | 0.073 mg/kg | 1.2 | 10 min | 0.084 mg/kg |

| Structure (SMILES) | ED50 (Canis familiaris [1]) | Ratio (Canis familiaris [2]) | Collapse time (Cavia porcellus) | ED50 (Canis familiaris [3]) |
| --- | --- | --- | --- | --- |
| CCCN(CC)C(C)CN1CCc2c(c(=O)oc3cc(OC)c(OC)cc23)C1 (centres undefined) | – | – | 3.7 min | – |
| CCNC(C)CN1CCc2c(c(=O)oc3cc(OC)ccc23)C1 (centres undefined) | 0.086 mg/kg | 2.6 | 7.5 min | 0.227 mg/kg |
| COc1cc2oc(=O)c3c(c2cc1OC)CCN(CC(C)N1CCOCC1)C3 (centres undefined) | – | – | 10 min | – |
| CCN(CC)CCN1CCc2c(c(=O)oc3cc(OC)ccc23)C1 | 0.394 mg/kg | 0.4 | 8 min | 0.158 mg/kg |
| COc1cc2oc(=O)c3c(c2cc1OC)CCN(CCN1CCCCCC1)C3 | – | – | 4 min | – |
| CC(CN1CCc2c(c(=O)oc3ccccc23)C1)N1CCCC1 (centres undefined) | 0.088 mg/kg | 2.2 | 10 min | 0.19 mg/kg |
| COc1ccc2c3c(c(=O)oc2c1)CN(CCN1CCCCC1)CC3 | 0.205 mg/kg | 0.69 | 9.5 min | 0.141 mg/kg |
| CC(CN1CCc2c(c(=O)oc3ccccc23)C1)N1CCCCC1 (centres undefined) | 0.038 mg/kg | 5.8 | 10 min | 0.219 mg/kg |
| CC(CN1CCc2c(c(=O)oc3ccccc23)C1)N(C)C (centres undefined) | – | 21.6 | 10 min | – |
| CCCN(CC)C(C)CN1CCc2c(c(=O)oc3ccccc23)C1 (centres undefined) | 1.11 mg/kg | 0.88 | 6.4 min | 0.97 mg/kg |
| CCN(C)C(C)CN1CCc2c(c(=O)oc3cc(OC)c(OC)cc23)C1 (centres undefined) | 0.135 mg/kg | 0.82 | 6 min | 0.111 mg/kg |
| CCc1ccc2c3c(c(=O)oc2c1)CN(CCN1CC2CCC(CC2)C1)CC3 | 0.074 mg/kg | 0.55 | 6.8 min | 0.041 mg/kg |
| Cc1ccc2c3c(c(=O)oc2c1)CN(CCN1CC2CCC(CC2)C1)CC3 | 0.235 mg/kg | 1.9 | 5 min | 0.452 mg/kg |
| COc1ccc2c3c(c(=O)oc2c1)CN(CCN1CCCCCC1)CC3 | 0.223 mg/kg | 1.8 | 8 min | 0.398 mg/kg |
| COc1ccc2c3c(c(=O)oc2c1)CN(CCN(C)C)CC3 | – | – | 1.9 min | – |
| Cc1ccc2c3c(c(=O)oc2c1)CN(CC(C)N1CCCCC1)CC3 (centres undefined) | 0.04 mg/kg | 2.7 | 9.7 min | 0.108 mg/kg |
| COc1cc2oc(=O)c3c(c2cc1OC)CCN(CCN1CC2CCC1CC2)C3 | 0.137 mg/kg | 1 | 7.6 min | 0.14 mg/kg |
| CCN(CC)C(C)CN1CCc2c(c(=O)oc3cc(OC)ccc23)C1 (centres undefined) | 0.038 mg/kg | 1.2 | 10 min | 0.046 mg/kg |
| COc1cc2oc(=O)c3c(c2cc1OC)CCN(CCN1CC2CCC(CC2)C1)C3 | 0.113 mg/kg | 4.7 | 5 min | 0.53 mg/kg |
| CCN(C)C(C)CN1CCc2c(c(=O)oc3cc(C)ccc23)C1 (centres undefined) | – | 2.2 | 8.8 min | – |

| Structure (SMILES) | ED50 (Canis familiaris [1]) | Ratio (Canis familiaris [2]) | Collapse time (Cavia porcellus) | ED50 (Canis familiaris [3]) |
| --- | --- | --- | --- | --- |
| O=c1oc2ccccc2c2c1CN(CCN1CC3CCC(CC3)C1)CC2 | 0.849 mg/kg | 0.08 | 5.2 min | 0.068 mg/kg |
| CCCN(CCC)CCN1CCc2c(c(=O)oc3cc(OC)ccc23)C1 | 0.428 mg/kg | 2 | 7 min | 0.855 mg/kg |
| Cc1cc2oc(=O)c3c(c2cc1C)CCN(CC(C)N1CCCCC1)C3 (centres undefined) | 0.3 mg/kg | 3.9 | 7.7 min | 1.16 mg/kg |
| COc1ccc2c3c(c(=O)oc2c1)CN(CC(C)N(C)C)CC3 (centres undefined) | 0.025 mg/kg | 1.1 | 10 min | 0.027 mg/kg |
| CCCN(C)C(C)CN1CCc2c(c(=O)oc3cc(C)ccc23)C1 (centres undefined) | 0.192 mg/kg | 1.6 | 5.4 min | 0.304 mg/kg |
| COc1cc2oc(=O)c3c(c2cc1OC)CCN(CCN1CC2CCCC(C2)C1)C3 | 0.119 mg/kg | – | 6.6 min | – |
| COc1ccc2c3c(c(=O)oc2c1)CN(CCN1CCCC1)CC3 | 0.246 mg/kg | 3 | 9.1 min | 0.735 mg/kg |
| CCOc1cc2oc(=O)c3c(c2cc1OCC)CCN(CC(C)N1CCCC1)C3 (centres undefined) | 0.099 mg/kg | 1.6 | 9.4 min | 0.163 mg/kg |
| CCCN(CC)C(C)CN1CCc2c(c(=O)oc3cc(OC)ccc23)C1 (centres undefined) | 0.058 mg/kg | 0.47 | 10 min | 0.027 mg/kg |
| CCN1CCCC1CN1CCc2c(c(=O)oc3cc(OC)c(OC)cc23)C1.Cl.Cl (centres undefined) | – | – | 2.8 min | – |
| COc1cc2oc(=O)c3c(c2cc1OC)CCN(CC(C)N1CCCC1)C3 (centres undefined) | 0.017 mg/kg | 1.4 | 10 min | 0.023 mg/kg |
| CCOc1cc2oc(=O)c3c(c2cc1OCC)CCN(CC(C)N1CCCCC1)C3 (centres undefined) | 0.126 mg/kg | 1.5 | 10 min | 0.194 mg/kg |
| Cc1ccc2c3c(c(=O)oc2c1)CN(CC(C)N1CCCC1)CC3 (centres undefined) | 0.1 mg/kg | 2.3 | 8.7 min | 0.226 mg/kg |
| COc1cc2oc(=O)c3c(c2cc1OC)CCN(CC(C)N1CCCCCC1)C3 (centres undefined) | – | – | 1.7 min | – |
| CCNC(C)CN1CCc2c(c(=O)oc3cc(OC)c(OC)cc23)C1 (centres undefined) | – | – | 1.7 min | – |
| Cc1cc2oc(=O)c3c(c2cc1C)CCN(CC(C)N1CCCC1)C3 (centres undefined) | 0.315 mg/kg | 2.2 | 8.2 min | 0.699 mg/kg |
| CCNC(C)CN1CCc2c(c(=O)oc3ccccc23)C1 (centres undefined) | – | 5.9 | 10 min | – |
| COc1cc2oc(=O)c3c(c2cc1OC)CCN(CCN1CCCCC1)C3 | – | – | 4.9 min | – |
| COc1ccc2c3c(c(=O)oc2c1)CN(CCN1CC2CCC1CC2)CC3 | 0.063 mg/kg | 1.6 | 10 min | 0.102 mg/kg |
